Experiments:
Format in all cases: functional
Rattus norvegicus [1] = test: Ability to promote absorption of recombinant human growth hormone from gastrointestinal tract in rats by using ELISA assay at a of dose 25 mg/kg, rhGH 1 mg/kg by IC administration
Method in brief: (§1)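 Male Sprague-Dawley rats, 225-250 g, in groups of six or seven, with free access to water for 24 h beforehand. Ketamine 44 mg/kg plus thorazine 1.5 mg/kg given just before dosing. Aqueous delivery agent, adjusted to pH 7.2-7.8, with rhGH, given by oral gavage or intracolonic instillation. Serum rhGH measured by ELISA; peak concentration in ng/mL reported as mean ± SD.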

Rattus norvegicus [2] = test: Ability to promote absorption of recombinant human growth hormone from the gastrointestinal tract in rats by using ELISA assay. (Compound dose 200 mg/kg, rhGH 6 mg/kg by OG administration); method in brief: as §1
Rattus norvegicus [3] = test: Ability to promote absorption of recombinant human growth hormone from the gastrointestinal tract in rats by using ELISA assay. (Compound dose 500 mg/kg, rhGH 6 mg/kg by OG administration); method in brief: as §1
Rattus norvegicus [4] = test: Ability to promote absorption of recombinant human growth hormone from the gastrointestinal tract in rats by using ELISA assay at a of dose 25 mg/kg, rhGH 1 mg/kg by IC administration; method in brief: as §1
Rattus norvegicus [5] = test: Ability to promote absorption of recombinant human growth hormone from the gastrointestinal tract in rats by using ELISA assay. (Compound dose 300 mg/kg, rhGH 6 mg/kg by OG administration); method in brief: as §1
Rattus norvegicus [6] = test: Ability to promote absorption of recombinant human growth hormone from the gastrointestinal tract in rats by using ELISA assay. (Compound dose 400 mg/kg, rhGH 6 mg/kg by OG administration); method in brief: as §1
Rattus norvegicus [7] = test: Ability to promote absorption of recombinant human growth hormone (rhGH) from the gastrointestinal tract in rats by using ELISA assay. (Compound at a of dose 250 mg/kg, rhGH 6 mg/kg by OG administration); method in brief: as §1
Rattus norvegicus [8] = test: Ability to promote absorption of recombinant human growth hormone from gastrointestinal tract in rats by using ELISA assay. (Compound dose 500 mg/kg, rhGH 6 mg/kg by OG administration); method in brief: as §1
Rattus norvegicus [9] = test: Ability to promote absorption of recombinant human growth hormone (rhGH) from the gastrointestinal tract in rats by using ELISA assay. (Compound dose 300 mg/kg, rhGH 6 mg/kg by OG administration); method in brief: as §1

## O=C(O)CCCc1ccc(NC(=O)CCOc2ccccc2)cc1
Rattus norvegicus [1]
  Peak rhGH: 44.1 ng/mL

## O=C(O)CCCc1ccc(NC(=O)C2CCCCC2C(=O)O)cc1 (stereo not given)
Rattus norvegicus [2]
  Peak rhGH: 0 ng/mL

## O=C(Cc1ccccc1)Nc1ccc(C(=O)O)cc1
Rattus norvegicus [3]
  Peak rhGH: 0 ng/mL

## O=C(O)CCc1ccc(NC(=O)c2ccccc2[N+](=O)[O-])cc1
Rattus norvegicus [1]
  Peak rhGH: 17.6 ng/mL

## O=C(O)CCCc1ccc(NC(=O)c2ccccc2O)cc1
Rattus norvegicus [4]
  Peak rhGH: 64.7 ng/mL
Rattus norvegicus [5]
  Peak rhGH: 49.7 ng/mL

## O=C(O)c1ccc(NC(=O)c2ccccc2O)cc1
Rattus norvegicus [1]
  Peak rhGH: 0 ng/mL

## O=C(O)CCCc1ccc(NC(=O)Cc2ccccc2F)cc1
Rattus norvegicus [1]
  Peak rhGH: 7.3 ng/mL

## CC1CCC(C(=O)Nc2ccc(C(=O)O)cc2)CC1 (stereo not given)
Rattus norvegicus [6]
  Peak rhGH: 0 ng/mL

## O=C(O)CCCc1ccc(NC(=O)c2ccccc2Cl)cc1
Rattus norvegicus [4]
  Peak rhGH: 52.2 ng/mL

## O=C(O)CCCc1ccc(NC(=O)c2ccccc2F)cc1
Rattus norvegicus [4]
  Peak rhGH: 20.8 ng/mL
Rattus norvegicus [5]
  Peak rhGH: 43.4 ng/mL

## O=C(O)CCc1ccc(NC(=O)c2ccccc2O)cc1
Rattus norvegicus [1]
  Peak rhGH: 37.2 ng/mL

## COc1ccccc1/C=C/C(=O)Nc1ccc(CCC(=O)O)cc1
Rattus norvegicus [1]
  Peak rhGH: 61.7 ng/mL

## CC(C(=O)Nc1ccc(CCCC(=O)O)cc1)c1ccccc1 (stereo not given)
Rattus norvegicus [5]
  Peak rhGH: 2.3 ng/mL

## O=C(O)CCCc1ccc(NC(=O)CCCC2CCCCC2)cc1
Rattus norvegicus [1]
  Peak rhGH: 26 ng/mL

## O=C(O)Cc1ccc(NC(=O)CCc2ccccc2)cc1
Rattus norvegicus [5]
  Peak rhGH: 12.6 ng/mL

## O=C(O)Cc1ccc(NC(=O)c2ccccc2O)cc1
Rattus norvegicus [1]
  Peak rhGH: 5.6 ng/mL

## O=C(O)Cc1ccc(NC(=O)CC2CCCCC2)cc1
Rattus norvegicus [5]
  Peak rhGH: 15.7 ng/mL

## O=C(O)CCCc1ccc(NC(=O)/C=C/c2ccccc2)cc1
Rattus norvegicus [6]
  Peak rhGH: 49.7 ng/mL

## O=C(O)CCCc1ccc(NCc2ccccc2)cc1
Rattus norvegicus [2]
  Peak rhGH: 20.4 ng/mL

## O=C(O)CCCc1ccc(NC(=O)c2ccc(F)cc2)cc1
Rattus norvegicus [5]
  Peak rhGH: 2.8 ng/mL

## O=C(O)CCCc1ccc(NC(=O)c2cccc(C(F)(F)F)c2)cc1
Rattus norvegicus [4]
  Peak rhGH: 17.6 ng/mL

## O=C(O)CCCc1ccc(NC(=O)Cc2ccccc2)cc1
Rattus norvegicus [5]
  Peak rhGH: 8.1 ng/mL

## O=C(O)CCCc1ccc(NC(=O)c2cccc(-c3ccccc3)c2-c2ccccc2)cc1
Rattus norvegicus [3]
  Peak rhGH: 5.9 ng/mL

## O=C(O)CCCc1ccc(NS(=O)(=O)c2ccccc2)cc1
Rattus norvegicus [3]
  Peak rhGH: 28 ng/mL
Rattus norvegicus [7]
  Peak rhGH: 2.6 ng/mL

## O=C(O)CCCc1ccc(NC(=O)c2ccc(-c3ccccc3)cc2)cc1
Rattus norvegicus [3]
  Peak rhGH: 39.9 ng/mL

## O=C(O)CCCc1ccc(NC(=O)c2ccc(-c3ccccc3)c(-c3ccccc3)c2)cc1
Rattus norvegicus [6]
  Peak rhGH: 28.2 ng/mL

## O=C(O)CCCc1ccc(NC(=O)/C=C/c2ccccc2F)cc1
Rattus norvegicus [1]
  Peak rhGH: 7.7 ng/mL

## O=C(O)Cc1ccc(NS(=O)(=O)c2ccccc2)cc1
Rattus norvegicus [3]
  Peak rhGH: 0 ng/mL

## O=C(O)CCCc1ccc(NC(=O)CCC(=O)c2ccccc2)cc1
Rattus norvegicus [1]
  Peak rhGH: 0.6 ng/mL

## O=C(O)CCCc1ccc(NC(=O)c2ccccc2)cc1
Rattus norvegicus [8]
  Peak rhGH: 21.7 ng/mL
Rattus norvegicus [4]
  Peak rhGH: 17.5 ng/mL
Rattus norvegicus [9]
  Peak rhGH: 5.4 ng/mL

## Cc1cccc(C)c1C(=O)Nc1ccc(CCCC(=O)O)cc1
Rattus norvegicus [1]
  Peak rhGH: 7.7 ng/mL

## O=C(O)CCCc1ccc(NC(=O)C(O)C(O)c2ccccc2)cc1 (stereo not given)
Rattus norvegicus [1]
  Peak rhGH: 2.5 ng/mL

## COc1cccc(O)c1C(=O)Nc1ccc(CCC(=O)O)cc1
Rattus norvegicus [1]
  Peak rhGH: 9.3 ng/mL

## O=C(CC1CCCCC1)Nc1ccc(C(=O)O)cc1
Rattus norvegicus [3]
  Peak rhGH: 0 ng/mL

## O=C(O)CCCc1ccc(NC(=O)C2CCCCCC2)cc1
Rattus norvegicus [6]
  Peak rhGH: 92.8 ng/mL
